Test results: ChEMBL document CHEMBL1155708, “Isoaurostatin, a novel topoisomerase inhibitor produced by Thermomonospora alba” (J Nat Prod, 2001)

Columns and labels:
[1] = molecular target: T1, DNA ligase (Enterobacteria phage T4, UniProt P00970); experiment: Inhibition of T4 ligase from bacteriophage infected Escherichia coli assessed as ligation of supercoiled pBR322 DNA; parameters: species or system Tequatrovirus T4
T1 sequence (P00970 whole entry): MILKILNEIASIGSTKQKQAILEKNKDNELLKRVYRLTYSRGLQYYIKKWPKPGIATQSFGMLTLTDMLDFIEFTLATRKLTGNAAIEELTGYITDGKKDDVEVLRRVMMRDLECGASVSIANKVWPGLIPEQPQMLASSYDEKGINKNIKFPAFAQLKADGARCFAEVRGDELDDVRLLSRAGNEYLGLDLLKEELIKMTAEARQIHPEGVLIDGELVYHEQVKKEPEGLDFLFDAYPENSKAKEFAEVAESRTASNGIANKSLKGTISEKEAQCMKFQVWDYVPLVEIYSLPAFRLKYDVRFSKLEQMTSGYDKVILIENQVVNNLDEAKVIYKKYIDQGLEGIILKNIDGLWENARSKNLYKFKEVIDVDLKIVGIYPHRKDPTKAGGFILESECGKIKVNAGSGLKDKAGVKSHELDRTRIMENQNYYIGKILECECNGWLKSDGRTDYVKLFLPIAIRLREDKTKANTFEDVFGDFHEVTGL

[2] = molecular target: T2, DNA topoisomerase 1 (Homo sapiens, UniProt P11387); experiment: Inhibition topoisomerase 1 in human A549 cells assessed as conversion of supercoiled pBR322 DNA to relaxed form; format: cell-based
T2 sequence (P11387 whole entry): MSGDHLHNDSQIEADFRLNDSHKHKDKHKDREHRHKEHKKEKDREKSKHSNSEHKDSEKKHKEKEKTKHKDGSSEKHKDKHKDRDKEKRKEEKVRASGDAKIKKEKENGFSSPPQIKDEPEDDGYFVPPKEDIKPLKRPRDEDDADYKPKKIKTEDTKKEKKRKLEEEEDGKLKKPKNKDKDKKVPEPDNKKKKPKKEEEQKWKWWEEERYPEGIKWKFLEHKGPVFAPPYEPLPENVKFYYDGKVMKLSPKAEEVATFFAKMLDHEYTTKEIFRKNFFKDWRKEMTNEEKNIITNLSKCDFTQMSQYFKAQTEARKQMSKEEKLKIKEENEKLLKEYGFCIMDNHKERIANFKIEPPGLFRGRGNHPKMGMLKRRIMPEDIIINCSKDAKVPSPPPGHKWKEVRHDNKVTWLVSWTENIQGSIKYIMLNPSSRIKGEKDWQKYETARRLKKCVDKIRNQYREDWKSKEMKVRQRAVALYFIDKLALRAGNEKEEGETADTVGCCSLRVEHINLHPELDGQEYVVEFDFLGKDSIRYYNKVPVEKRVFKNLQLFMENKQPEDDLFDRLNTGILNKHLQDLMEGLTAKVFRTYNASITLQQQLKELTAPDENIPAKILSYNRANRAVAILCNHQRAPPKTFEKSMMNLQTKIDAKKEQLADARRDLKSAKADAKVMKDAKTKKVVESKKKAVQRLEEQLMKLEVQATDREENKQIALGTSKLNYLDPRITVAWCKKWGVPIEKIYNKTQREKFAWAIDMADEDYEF
Procedure, shortened: (§1)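 Topo I source: crude extract from cells grown 5 days, PBS-washed and pelleted (1 × 10^6 cells), then lysed 30 min on ice in Tris-HCl pH 7.5 buffer with MgCl2, EGTA, AEBSF, β-mercaptoethanol, 0.5% CHAPS and 10% glycerin. The cleared supernatant relaxes supercoiled pBR322 DNA. Products are resolved on agarose gel and scored by densitometry.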

[3] = molecular target: T2, DNA topoisomerase 1; experiment: Inhibition topoisomerase 1 in human HeLa cells assessed as conversion of supercoiled pBR322 DNA to relaxed form; format: cell-based; procedure, shortened: as §1
[4] = molecular target: T2, DNA topoisomerase 1; experiment: Inhibition topoisomerase 1 in human COLO201 cells assessed as conversion of supercoiled pBR322 DNA to relaxed form; format: cell-based; procedure, shortened: as §1

Structure (SMILES)	IC50 [1]	IC50 [2]	IC50 [3]	IC50 [4]
CC[C@@]1(O)C(=O)OCc2c1cc1n(c2=O)Cc2cc3ccccc3nc2-1 [CAMPTOTHECIN]	> 300 µM			
COc1cccc2c1C(=O)c1c(O)c3c(c(O)c1C2=O)C[C@@](O)(C(=O)CO)C[C@@H]3O[C@H]1C[C@H](N)[C@H](O)[C@H](C)O1 [DOXORUBICIN]	> 200 µM			
O=C1Oc2cc(O)ccc2/C1=C\c1ccc(O)cc1 [ISOAUROSTATIN]	> 400 µM	> 400 µM	> 400 µM	> 400 µM
C=C1NC(=O)C(C)C(CCC(C)C(=O)/C=C/C(C)=C/CC(C)CCCCCCC)OC(=O)[C@H](CC(OS(=O)(=O)O)C(N)=O)NC(=O)[C@@H](C)CNC1=O (stereo not given in full) [TOPOSTATIN]	> 250 µM	55 µM	29 µM	50 µM
